Source: ChEMBL document CHEMBL1131098, “Synthesis and antitumor activity of 4-aminomethylthioxanthenone and 5-aminomethylbenzothiopyranoindazole derivatives” (J Med Chem, 1998)

Tests used:
Type in all cases: functional
Mus musculus [1] = test: In vivo antitumor activity measured in mice against the Mam16/C murine solid tumors.
Mus musculus [2] = test: In vivo antitumor activity measured in mice against the Colon38 murine solid tumors.
Mus musculus [3] = test: In vivo antitumor activity measured in mice against the Colon51 murine solid tumors.
Mus musculus [4] = test: In vivo antitumor activity measured in mice against the Panc 02 murine solid tumors.
Mus musculus [5] = species: Mus musculus; test: The long term cures (LTC) value is the number of mice in a group with no palpable tumor.
In short: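 Panc03-bearing BDF1 mice (bilateral sc fragments) dosed iv at the maximum tolerated dose from day 3. Long-term cure is a mouse with no palpable tumor after at least 86 days, reported as cured mice over total mice per treatment group.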

Mus musculus [6] = test: In vivo antitumor activity measured in mice against the Colon26/A murine solid tumors.
Mus musculus [7] = species: Mus musculus; test: compound was tested for murine tumor growth inhibition,T/C value ([…]/control) in mice.
In short: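 BDF1 mice implanted bilaterally sc with 30–60-mg Panc03 fragments on day 0. Dosing iv at the maximum tolerated dose (LD10 or less), starting 3 days after implantation. Tumor growth inhibition expressed as %T/C; %T/C > 42 counted as not active.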

| Structure (SMILES) | T/C (Mus musculus [1]) [%] | T/C (Mus musculus [2]) [%] | T/C (Mus musculus [3]) [%] | T/C (Mus musculus [4]) [%] | LTC (Mus musculus [5]) | T/C (Mus musculus [6]) [%] | T/C (Mus musculus [7]) [%] |
| --- | --- | --- | --- | --- | --- | --- | --- |
| CCN(CC)CCNc1ccc(CNS(C)(=O)=O)c2sc3ccccc3c(=O)c12 | 6 | 0 | 14 | 23 | 0.6 | 29 |  |
| CCN(CC)CCNc1ccc(CN2C(=O)c3ccccc3C2=O)c2sc3ccccc3c(=O)c12 |  |  |  |  |  |  | 38 |
